According to ChEMBL document CHEMBL1156074, “Diazo transfer-click reaction route to new, lipophilic teicoplanin and ristocetin aglycon derivatives with high antibacterial and anti-influenza virus activity: an aggregation and receptor binding study” (J Med Chem, 2009):
Values after ≈ are worked out from the molar mass of the structure shown. Active and inactive are the calls of the source.

Assays:
[1] = tested on: Influenza A virus; experiment: Antiviral activity against Influenza A virus (A/Puerto Rico/8/34(H1N1)) assessed as inhibition of virus-induced cytopathic effect by cell-based assay; type: functional, organism-based, A/Puerto Rico/8/1934(H1N1)
How it was run: (§1)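 Virus-induced cytopathic effect is scored visually in infected cell cultures. EC50 is defined as the compound concentration producing 50% inhibition of the CPE. A compound is recorded as not active when there is no inhibition at the highest concentration tested or at a subtoxic concentration.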

[2] = tested on: Influenza B virus; experiment: Antiviral activity against Influenza B virus (B/Hong Kong/5/72) assessed as cell viability at subtoxic concentration by cell-based MTS assay; type: functional; details: B/Hong Kong/05/1972
[3] = tested on: Influenza A virus; experiment: Antiviral activity against Influenza A virus (A/Puerto Rico/8/34(H1N1)) assessed as cell viability by cell-based MTS assay; type: functional, organism-based; details: A/Puerto Rico/8/1934(H1N1)
How it was run: (§2)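 Cell-based influenza assay. The read-out is cell viability by the colorimetric formazan-based MTS assay. EC50 is the concentration giving 50% inhibition of the virus-induced cytopathic effect.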

[4] = tested on: H3N2 subtype; experiment: Antiviral activity against Influenza A virus (A/Hong Kong/7/87(H3N2)) assessed as cell viability by cell-based MTS assay; type: functional, organism-based; details: A/Hong Kong/7/1987(H3N2); how it was run: as §2
[5] = tested on: Influenza B virus; experiment: Antiviral activity against Influenza B virus (B/Hong Kong/5/72) assessed as inhibition of virus-induced cytopathic effect at highest concentration by cell-based assay; type: functional; details: B/Hong Kong/05/1972; how it was run: as §1
[6] = tested on: H3N2 subtype; experiment: Antiviral activity against Influenza A virus (A/Hong Kong/7/87(H3N2)) assessed as inhibition of virus-induced cytopathic effect by cell-based assay; type: functional, organism-based; details: A/Hong Kong/7/1987(H3N2); how it was run: as §1
[7] = tested on: Enterococcus; experiment: Antibacterial activity against vancomycin and teicoplanin-resistant Enterococcus harboring vanA resistance gene; type: functional
[8] = tested on: Enterococcus faecalis; experiment: Antibacterial activity against vancomycin-resistant and teicoplanin-sensitive Enterococcus faecalis ATCC 51299 harboring vanB gene after 18 hrs by broth microdilution method; type: functional; details: ATCC 51299, 18 h
[9] = tested on: Staphylococcus aureus; experiment: Antibacterial activity against methicillin-sensitive Staphylococcus aureus ATCC 29213 after 18 hrs by broth microdilution method; type: functional; details: ATCC 29213, 18 h
[10] = tested on: Bacillus subtilis; experiment: Antibacterial activity against Bacillus subtilis ATCC 6633 after 18 hrs by broth microdilution method; type: functional; details: ATCC 6633, 18 h
[11] = tested on: Staphylococcus epidermidis; experiment: Antibacterial activity against Staphylococcus epidermidis after 18 hrs by broth microdilution method; type: functional
[12] = tested on: Influenza B virus; experiment: Antiviral activity against Influenza B virus (B/Hong Kong/5/72) assessed as inhibition of virus-induced cytopathic effect by cell-based assay; type: functional; details: B/Hong Kong/05/1972; how it was run: as §1
[13] = tested on: Influenza B virus; experiment: Antiviral activity against Influenza B virus (B/Hong Kong/5/72) assessed as cell viability by cell-based MTS assay; type: functional; details: B/Hong Kong/05/1972; how it was run: as §2
[14] = tested on: Enterococcus faecalis; experiment: Antibacterial activity against vancomycin and teicoplanin-resistant Enterococcus faecalis 15376 harboring vanA gene after 18 hrs by broth microdilution method; type: functional; details: Enterococcus faecalis, 15376, 18 h
[15] = tested on: Staphylococcus epidermidis; experiment: Antibacterial activity against biofilm of Staphylococcus epidermidis ATCC 35984 after 18 hrs by broth microdilution method; type: functional; details: RP62A
[16] = tested on: Staphylococcus aureus; experiment: Antibacterial activity against methicillin-sensitive Staphylococcus aureus ATCC 33591 after 18 hrs by broth microdilution method; type: functional; details: ATCC 33591, 18 h
[17] = tested on: Enterococcus faecalis; experiment: Antibacterial activity against vancomycin and teicoplanin-sensitive Enterococcus faecalis ATCC 29212 after 18 hrs by broth microdilution method; type: functional; details: ATCC 29212, 18 h
[18] = Octanol-aqueous buffer partition coefficient, log P at pH 7 by shake-flask method; type: physicochemical
[19] = tested on: Staphylococcus aureus; experiment: Bactericidal activity against methicillin-sensitive Staphylococcus aureus ATCC 29213 after overnight incubation; type: functional
[20] = tested on: Staphylococcus aureus; experiment: Bactericidal activity against methicillin-sensitive Staphylococcus aureus ATCC 33591 after overnight incubation; type: functional
[21] = tested on: Staphylococcus epidermidis; experiment: Bactericidal activity against Staphylococcus epidermidis after overnight incubation; type: functional
[22] = tested on: Enterococcus faecalis; experiment: Bactericidal activity against vancomycin and teicoplanin-resistant Enterococcus faecalis 15376 harboring vanA gene after overnight incubation; type: functional
[23] = tested on: Influenza A virus; experiment: Antiviral activity against Influenza A virus (A/Puerto Rico/8/34(H1N1)) assessed as cell viability at subtoxic concentration by cell-based MTS assay; type: functional, organism-based; details: A/Puerto Rico/8/1934(H1N1)
[24] = tested on: Staphylococcus epidermidis; experiment: Bactericidal activity against biofilm of Staphylococcus epidermidis ATCC 35984 after overnight incubation; type: functional; details: RP62A
[25] = tested on: H3N2 subtype; experiment: Antiviral activity against Influenza A virus (A/Hong Kong/7/87(H3N2)) assessed as cell viability at subtoxic concentration by cell-based MTS assay; type: functional, organism-based; details: A/Hong Kong/7/1987(H3N2)
[26] = tested on: Influenza A virus; experiment: Antiviral activity against Influenza A virus (A/Puerto Rico/8/34(H1N1)) assessed as inhibition of virus-induced cytopathic effect at highest concentration by cell-based assay; type: functional, organism-based; details: A/Puerto Rico/8/1934(H1N1); how it was run: as §1
[27] = tested on: Enterococcus faecalis; experiment: Bactericidal activity against vancomycin-resistant and teicoplanin-sensitive Enterococcus faecalis ATCC 51299 harboring vanB gene after overnight incubation; type: functional
[28] = tested on: H3N2 subtype; experiment: Antiviral activity against Influenza A virus (A/Hong Kong/7/87(H3N2)) assessed as inhibition of virus-induced cytopathic effect at highest concentration by cell-based assay; type: functional, organism-based; details: A/Hong Kong/7/1987(H3N2); how it was run: as §1
[29] = tested on: Enterococcus faecalis; experiment: Bactericidal activity against vancomycin and teicoplanin-sensitive Enterococcus faecalis ATCC 29212 after overnight incubation; type: functional
[30] = tested on: Bacillus subtilis; experiment: Bactericidal activity against Bacillus subtilis ATCC 6633 after overnight incubation; type: functional
[31] = Influenza A virus, A/Puerto Rico/8/1934(H1N1)

CC(N)C12CC3CC(CC(C3)C1)C2 (centres undefined) [RIMANTADINE]
EC50 [1, 31]: 10 µM | inhibition [2]: inactive | EC50 [3]: 13 µM | EC50 [4]: 0.2 µM | inhibition [5]: inactive | EC50 [6]: 0.1 µM

CN[C@H](CC(C)C)C(=O)N[C@H]1C(=O)N[C@@H](CC(N)=O)C(=O)N[C@H]2C(=O)N[C@H]3C(=O)N[C@H](C(=O)N[C@H](C(=O)O)c4cc(O)cc(O)c4-c4cc3ccc4O)[C@H](O[C@H]3C[C@](C)(N)[C@@H](O)[C@H](C)O3)c3ccc(c(Cl)c3)Oc3cc2cc(c3O[C@@H]2O[C@H](CO)[C@@H](O)[C@H](O)[C@H]2O[C@H]2C[C@](C)(NCc3ccc(-c4ccc(Cl)cc4)cc3)[C@@H](O)[C@H](C)O2)Oc2ccc(cc2Cl)[C@H]1O [ORITAVANCIN]
MIC [7]: < 1 µg/mL

CCCCCCCCCCOCc1cn([C@H]2C(=O)N[C@H]3C(=O)N[C@H](C(=O)N[C@H]4C(=O)N[C@H]5C(=O)N[C@H](C(=O)N[C@@H](C(=O)OC)c6cc(O)cc(O)c6-c6cc5ccc6O)[C@H](O)c5ccc(cc5)Oc5cc4cc(c5O)Oc4ccc(cc4)[C@H]3O)c3cc(O)c(C)c(c3)Oc3cc2ccc3O)nn1
MIC [8]: > 256 µg/mL | MIC [9]: > 256 µg/mL | EC50 [1, 31]: 0.1 µM | MIC [10]: > 256 µg/mL | MIC [11]: > 256 µg/mL | EC50 [3]: 0.1 µM | EC50 [12]: 0.2 µM | EC50 [4]: 0.5 µM | EC50 [13]: 0.2 µM | MIC [14]: > 256 µg/mL | MIC [15]: > 256 µg/mL | MIC [16]: > 256 µg/mL | MIC [17]: > 256 µg/mL | EC50 [6]: 0.2 µM

COC(=O)[C@H]1NC(=O)[C@H]2NC(=O)[C@H](NC(=O)[C@@H]3NC(=O)[C@H]4NC(=O)[C@H](NC(=O)[C@H](N=[N+]=[N-])c5ccc(O)c(c5)Oc5cc4cc(O)c5C)[C@H](O)c4ccc(cc4)Oc4cc3cc(c4O)Oc3ccc(cc3)[C@H]2O)c2ccc(O)c(c2)-c2c(O)cc(O)cc21
EC50 [1, 31]: 9 µM | EC50 [3]: 8.8 µM | EC50 [4]: 9.2 µM | EC50 [6]: 20 µM

COC(=O)[C@@H]1NC(=O)[C@H]2NC(=O)[C@H](NC(=O)[C@@H]3NC(=O)[C@H]4NC(=O)[C@H](NC(=O)[C@H](N=[N+]=[N-])c5ccc(O)c(c5)Oc5cc4cc(O)c5C)[C@H](O)c4ccc(cc4)Oc4cc3cc(c4O)Oc3ccc(cc3)[C@H]2O)c2ccc(O)c(c2)-c2c(O)cc(O)cc21
inhibition [2]: inactive | logD [18]: 0.29 | inhibition [5]: inactive

NC(=O)c1ncn([C@@H]2O[C@H](CO)[C@@H](O)[C@H]2O)n1 [RIBAVIRIN]
EC50 [1]: 9 µM | EC50 [3]: 9.7 µM | EC50 [12]: 9 µM | EC50 [4]: 6 µM | EC50 [13]: 3.6 µM | EC50 [6]: 9 µM

CCCCCCCCCCOCc1cn([C@H]2C(=O)N[C@@H]3Cc4ccc(c(Cl)c4)Oc4cc5cc(c4O)Oc4ccc(cc4Cl)[C@@H](O[C@@H]4O[C@H](CO)[C@@H](O)[C@H](O)[C@H]4NC(C)=O)[C@@H]4NC(=O)[C@H](NC(=O)[C@@H]5NC(=O)[C@@H](NC3=O)c3cc(O)cc(c3)Oc3cc2ccc3O)c2ccc(O)c(c2)-c2c(O)cc(O)cc2[C@H](C(=O)OC)NC4=O)nn1
MIC [8]: 2 µg/mL (≈ 1.22 µM) | MBC [19]: 1 µg/mL (≈ 0.61 µM) | MIC [9]: 1 µg/mL (≈ 0.61 µM) | MBC [20]: 0.5 µg/mL (≈ 0.305 µM) | MBC [21]: 1 µg/mL (≈ 0.61 µM) | MBC [22]: 256 µg/mL (≈ 156 µM) | MIC [10]: 2 µg/mL (≈ 1.22 µM) | inhibition [2]: inactive | inhibition [23]: inactive | MIC [11]: 1 µg/mL (≈ 0.61 µM) | MBC [24]: 1 µg/mL (≈ 0.61 µM) | inhibition [25]: inactive | MIC [14]: 2 µg/mL (≈ 1.22 µM) | inhibition [26]: inactive | MBC [27]: 128 µg/mL (≈ 78.1 µM) | MIC [15]: 1 µg/mL (≈ 0.61 µM) | inhibition [28]: inactive | MBC [29]: 256 µg/mL (≈ 156 µM) | inhibition [5]: inactive | MBC [30]: 4 µg/mL (≈ 2.44 µM) | MIC [16]: 0.5 µg/mL (≈ 0.305 µM) | MIC [17]: 2 µg/mL (≈ 1.22 µM)

COC(=O)[C@@H]1NC(=O)[C@H]2NC(=O)[C@H](NC(=O)[C@@H]3NC(=O)[C@H]4NC(=O)[C@@H](Cc5ccc(c(Cl)c5)Oc5cc3cc(c5O)Oc3ccc(cc3Cl)[C@H]2O)NC(=O)[C@H](N=[N+]=[N-])c2ccc(O)c(c2)Oc2cc(O)cc4c2)c2ccc(O)c(c2)-c2c(O)cc(O)cc21 [METHYL ESTER OF AZIDO TEICOPLANIN AGLYCON]
MIC [8]: 128 µg/mL (≈ 103 µM) | MBC [19]: 256 µg/mL (≈ 207 µM) | MIC [9]: 64 µg/mL (≈ 51.7 µM) | MBC [20]: 256 µg/mL (≈ 207 µM) | MBC [21]: 256 µg/mL (≈ 207 µM) | MBC [22]: 256 µg/mL (≈ 207 µM) | MIC [10]: 2 µg/mL (≈ 1.61 µM) | inhibition [2]: inactive | inhibition [23]: inactive | MIC [11]: 64 µg/mL (≈ 51.7 µM) | MBC [24]: 256 µg/mL (≈ 207 µM) | inhibition [25]: inactive | MIC [14]: 128 µg/mL (≈ 103 µM) | inhibition [26]: inactive | MBC [27]: 256 µg/mL (≈ 207 µM) | MIC [15]: 64 µg/mL (≈ 51.7 µM) | inhibition [28]: inactive | MBC [29]: 256 µg/mL (≈ 207 µM) | inhibition [5]: inactive | MBC [30]: 4 µg/mL (≈ 3.23 µM) | MIC [16]: 64 µg/mL (≈ 51.7 µM) | MIC [17]: 128 µg/mL (≈ 103 µM)

NC12CC3CC(CC(C3)C1)C2 [AMANTADINE]
EC50 [1, 31]: 45 µM | inhibition [2]: inactive | EC50 [3]: 35 µM | EC50 [4]: 0.4 µM | inhibition [5]: inactive | EC50 [6]: 0.8 µM
